The results in this text go back to article PMC5569645 (ACS Chemical Biology, 2017).

Entries after “also recorded” stand apart in the source; their conditions may differ.

The Kd is a measure of binding affinity in units of concentration. Higher therefore signals a looser complex.

Experiment [1] addresses NOD2 in native membrane vesicles (Homo sapiens, UniProt Q9HC29). Type of experiment: binding. The following applies: for binding to NOD2 in the native-membrane environment (in words) / relative binding strength: BSI; for binding to NOD2 in the native-membrane environment (in words): native-membrane vesicles; for relative binding strength: NOD2 in native membrane vesicles; for BSI signal on titration after preincubation with excess ligand 2: competition binding, membrane vesicles preincubated with ligand 2 (10 μM). An outline of the steps: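 Vesicles: about 1 × 10^8 HEK293T-Nod2Myc/tet-op cells in ice-cold HBSS with EDTA-free protease inhibitors, probe-sonicated to clarity, passed through a 220 nm filter (2 h, 6000g, 4 °C). Filtrate stored at 4 °C up to 4 days. Checked by DLS, FM1-43FX lipid stain and Western blot. Fixed vesicle amount plus ligand titration, 40 min dark, RT. BSI chip at 25 °C. Referenced to NOD2-negative HEK293T vesicles; single-site Langmuir fit. Competition: 10 μM excess ligand preincubation, then titration.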

Experiment [2] deals with T1, purified WT NOD2 (Homo sapiens, UniProt Q9HC29). Kind of experiment: Backscattering interferometry. Type of experiment: binding. In a few lines: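 Purified Flag-tagged human WT NOD2 from baculovirus/insect cells, stored at 4 °C and used within 3 days, at a fixed 10 nM in PBS pH 6.5. Increasing ligand, incubated 40 min at RT in the dark, then read by BSI on a passivated microfluidic chip at 25 °C. Phase change plotted against concentration; purified NOD1 signal under identical conditions subtracted. Single-site fit; run in triplicate, Kd reported as a range.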
T1 sequence (Q9HC29 whole entry): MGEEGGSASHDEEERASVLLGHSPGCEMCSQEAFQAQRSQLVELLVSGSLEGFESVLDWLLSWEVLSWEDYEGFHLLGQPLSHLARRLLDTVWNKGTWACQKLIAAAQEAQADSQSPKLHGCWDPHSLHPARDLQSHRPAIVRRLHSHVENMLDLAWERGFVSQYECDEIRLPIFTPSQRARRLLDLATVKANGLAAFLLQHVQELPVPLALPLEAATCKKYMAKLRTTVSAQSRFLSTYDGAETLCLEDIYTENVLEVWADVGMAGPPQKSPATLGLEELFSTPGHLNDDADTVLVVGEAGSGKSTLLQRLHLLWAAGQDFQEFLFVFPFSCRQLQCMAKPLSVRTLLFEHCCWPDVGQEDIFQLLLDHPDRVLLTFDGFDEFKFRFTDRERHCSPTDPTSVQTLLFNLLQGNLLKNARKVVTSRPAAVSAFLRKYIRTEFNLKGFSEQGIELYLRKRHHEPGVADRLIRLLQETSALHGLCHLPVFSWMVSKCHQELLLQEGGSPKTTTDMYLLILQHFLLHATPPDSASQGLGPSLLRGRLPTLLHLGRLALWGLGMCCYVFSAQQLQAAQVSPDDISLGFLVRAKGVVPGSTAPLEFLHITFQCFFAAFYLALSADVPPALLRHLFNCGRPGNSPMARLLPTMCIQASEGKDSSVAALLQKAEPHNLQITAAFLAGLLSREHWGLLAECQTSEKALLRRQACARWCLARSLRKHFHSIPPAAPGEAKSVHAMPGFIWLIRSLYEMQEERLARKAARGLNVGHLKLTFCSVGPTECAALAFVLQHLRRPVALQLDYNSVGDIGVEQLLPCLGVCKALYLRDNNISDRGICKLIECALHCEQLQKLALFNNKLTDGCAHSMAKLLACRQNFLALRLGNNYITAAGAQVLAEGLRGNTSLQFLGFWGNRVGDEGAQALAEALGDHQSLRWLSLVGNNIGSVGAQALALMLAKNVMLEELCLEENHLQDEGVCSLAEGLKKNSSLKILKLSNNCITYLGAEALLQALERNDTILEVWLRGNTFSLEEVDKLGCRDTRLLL

Experiment [3] addresses T1, purified WT NOD2. Kind of experiment: SPR binding assay, surface-tethered ligands and purified WT NOD2. In a few lines: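 Amine-functionalized peptidoglycan derivatives coupled in separate lanes to carboxylic acid-terminated thioalkane self-assembled monolayers on gold. Purified Flag-tagged human WT NOD2 (insect-cell expressed, used within 3 days) flowed over at pH 6.5. Apparent dissociation constants taken from the adsorption isotherm, not a true KD.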
(In general: Surface plasmon resonance follows binding to a sensor surface in real time, without labels.)

Sequence of NOD2 in native membrane vesicles (Q9HC29 whole entry): as above

Take `CC(=O)N[C@H]1C(O)O[C@H](CO)[C@@H](O)[C@@H]1O[C@H](C)C(=O)O` (some centres unmarked) [N-acetyl-muramic acid, reference compound]: the “binding to NOD2 in the native-membrane environment (in words)” value (shortened to “binding to NOD2”) in experiment [1] was “did not bind; also recorded: does not bind or activate”.
Still for that read-out and setting: to `N[C@H](CCC(=O)N[C@H](CCC[C@H](N)C(=O)O)C(=O)O)C(=O)O` [iE-DAP, reference compound] belongs “did not bind”.
At purified WT NOD2 [2], `CC(=O)N[C@@H]1[C@@H](O[C@H](C)C(=O)N[C@@H](C)C(=O)N[C@H](CCC(=O)O)C(N)=O)[C@H](O)[C@@H](CN)O[C@@H]1O` [ligand 2, 6-amino-MDP-(LD)] had a Kd of 2 to 10 nM. Moreover, the Kd on purified WT NOD2 [3] was in the range of 4 to 10 nM. In experiment [1], the Kd is 3 to 30 nM, the relative binding strength result was “strong”, the “binding to NOD2” value is “bind with high affinity” and the “BSI signal on titration after preincubation with excess ligand 2” value is recorded as “no BSI signal”.
As to `CC(=O)N[C@@H]1[C@@H](O[C@H](C)C(=O)N[C@@H](C)C(=O)N[C@@H](CCC(=O)O)C(N)=O)[C@H](O)[C@@H](CN)O[C@@H]1O` [ligand 3, 6-amino-MDP-(LL)], the Kd at purified WT NOD2 [2] fell in the range of 1 to 6 nM. This compound also came in with a Kd on purified WT NOD2 [3] of 10 to 18 nM. Further, in experiment [1], the Kd was 3 to 30 nM, the relative binding strength entry was “strong” and the “binding to NOD2” value is given as “bind with high affinity”.
On purified WT NOD2 [2], `CC(=O)N[C@@H]1[C@@H](O[C@H](C)C(=O)N[C@@H](C)C(=O)O)[C@H](O)[C@@H](CN)O[C@@H]1O` [ligand 18] displayed a Kd of 15 to 30 nM. Besides, at purified WT NOD2 [3], the Kd was in the range of 24 to 36 nM. In experiment [1], the relative binding strength entry is listed as “strong” and the “binding to NOD2” value was “indications of binding but unusual curves”.
As to `COC(=O)[C@H](C)NC(=O)[C@@H](C)O[C@H]1[C@H](O)[C@@H](CN)O[C@H](O)[C@@H]1NC(C)=O` [ligand 19], on purified WT NOD2 [2], the dissociation constant Kd lay in the range of 8 to 20 nM. The Kd on purified WT NOD2 [3] is 16 to 30 nM. In experiment [1], the Kd fell in the range of 3 to 30 nM, the relative binding strength result is “strong” and the “binding to NOD2” value is reported as “bind with high affinity; also recorded: strongly bound”.
At purified WT NOD2 [2], `COC(=O)[C@@H](C)O[C@H]1[C@H](O)[C@@H](CN)O[C@H](O)[C@@H]1NC(C)=O` [ligand 20] came in with a Kd of 2 to 10 nM. On purified WT NOD2 [3], this compound gave a Kd of 12 to 24 nM. Also, in experiment [1], the Kd lay in the range of 50 to 200 nM, the relative binding strength entry is “weak”, the “binding to NOD2” value is “bind with weak affinity; also recorded: weakly bound” and the “BSI signal on titration after preincubation with excess ligand 2” value is “no BSI signal”.
On to `COC(=O)[C@@H](C)O[C@H]1[C@H](O)[C@@H](CO)OC(O)[C@@H]1NC(C)=O` (some centres unmarked) [ligand 23, N-acetyl muramyl methyl ester], for which the “binding to NOD2” value in experiment [1] is recorded as “bound with similar high affinity”.
